Test [1] deals with T1, Serotonin 3 (5-HT3) receptor (Rattus norvegicus, UniProt P35563+Q9JJ16).
T1 sequence (P35563 whole entry): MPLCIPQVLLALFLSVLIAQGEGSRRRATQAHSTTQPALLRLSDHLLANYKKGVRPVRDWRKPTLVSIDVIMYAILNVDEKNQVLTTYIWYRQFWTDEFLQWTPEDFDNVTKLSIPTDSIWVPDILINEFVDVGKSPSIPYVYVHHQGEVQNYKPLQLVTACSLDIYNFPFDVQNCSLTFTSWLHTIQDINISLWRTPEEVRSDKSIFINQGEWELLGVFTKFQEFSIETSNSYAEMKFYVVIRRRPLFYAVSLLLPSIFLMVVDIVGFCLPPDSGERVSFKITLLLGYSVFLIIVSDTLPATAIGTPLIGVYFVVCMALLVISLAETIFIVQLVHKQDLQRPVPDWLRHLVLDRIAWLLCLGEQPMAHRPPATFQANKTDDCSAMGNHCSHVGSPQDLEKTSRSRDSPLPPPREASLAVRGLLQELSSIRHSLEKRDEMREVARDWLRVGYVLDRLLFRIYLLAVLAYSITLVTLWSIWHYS
T1 sequence (Q9JJ16 whole entry): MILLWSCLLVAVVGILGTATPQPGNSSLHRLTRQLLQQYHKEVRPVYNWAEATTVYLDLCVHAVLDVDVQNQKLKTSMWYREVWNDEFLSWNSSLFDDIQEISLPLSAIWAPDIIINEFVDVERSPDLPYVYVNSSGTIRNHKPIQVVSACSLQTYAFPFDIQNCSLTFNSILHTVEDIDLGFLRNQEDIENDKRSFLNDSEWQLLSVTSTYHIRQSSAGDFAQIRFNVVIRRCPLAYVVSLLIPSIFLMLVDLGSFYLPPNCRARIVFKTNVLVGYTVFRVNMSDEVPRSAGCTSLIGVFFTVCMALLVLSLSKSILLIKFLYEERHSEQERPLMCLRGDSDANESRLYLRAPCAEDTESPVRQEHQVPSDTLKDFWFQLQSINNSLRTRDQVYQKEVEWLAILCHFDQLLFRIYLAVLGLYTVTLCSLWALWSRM
Put plainly: Ability to displace [3H]quipazine binding to 5-hydroxytryptamine 3 receptor sites in NG 108-15. The class given is protein-complex assay. In a few lines: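 Membranes from 3 × 10^6 NG 108-15 cells in 20 mM Tris-HCl pH 7.5 with 154 mM NaCl. Incubated with 2 nM [3H]quipazine and varying test concentrations, 37 °C for 60 min. Stopped with ice-cold buffer, then GF/C filtration and scintillation counting. Nonspecific binding defined with 10 μM MDL 72222. […] Mean ± SEM, n = 3.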

For test [2], the target named is Serotonin 3 (5-HT3) receptor (Rattus norvegicus) (UniProt P35563+Q9JJ16). Put plainly: Inhibition of 5-HT induced bradycardia [Benzold-Jarisch (BJ) reflex test] in rats at 5 min administered intravenously. The class given is functional. The essentials: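 Male Wistar rats (230–330 g) under urethane (1.25 g/kg ip), tracheal cannula. Blood pressure taken from the left carotid, heart rate from the pressure trace. Compounds given iv via jugular vein. Bezold-Jarisch reflex evoked by bolus iv 5-HT 30 μg/kg, with challenges every 12 min. ED50 is the dose halving 5-HT bradycardia, by linear regression, 4 rats.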

The target of test [3] is T1, Serotonin 3 (5-HT3) receptor. Kind of test: Compound was evaluated for its ability to displace [3H]quipazine binding to 5-hydroxytryptamine 3 receptor sites in NG 108-15. It counts as protein-complex assay.
The species entered for another test is Rattus norvegicus. Kind of test: animal or person. It counts as functional. Conditions: 5 min.

Molecules are shown by their SMILES.

For the compound `CCCCOc1cc(C(=O)OC2CC3CCC(C2)N3C)c2ccccc2n1` (stereo not drawn), in test [1], affinity was put at a Ki of 0.39 nM. In test [2], it took a dose of 0.2 mg/kg to reach the 50% effect level (ED50).

Regarding `CN1C2CCC1CC(NC(=O)c1cc(=O)n(-c3ccccc3)c3ccccc13)C2` (stereo not drawn), the affinity in test [1] corresponds to a Ki of 63 nM.

Turning to `CC(C)n1c(=O)cc(C(=O)OC2CC3CCC(C2)N3C)c2ccccc21` (stereo not drawn), the affinity in test [1] corresponds to a Ki of 0.032 nM. The ED50 (usually the dose at which the effect has come halfway, by size or by number of responders) in test [2] was found to be 0.081 mg/kg.

With `CCCCOc1cc(C(=O)NC2CC3CCC(C2)N3C)c2ccccc2n1` (stereo not drawn), the Ki (commonly a dissociation constant, usually derived from enzyme kinetics or from competition with a known ligand) in test [1] is 19 nM.

In test [1], `CCCCCOc1cc(C(=O)OC2CC3CCC(C2)N3C)c2ccccc2n1` (stereo not drawn) registered a Ki of 0.86 nM. For the same compound, the 50% effect level in test [2] (ED50) was put at a dose of 1.13 mg/kg.

Regarding `CN1C2CCC1CC(OC(=O)c1cc(=O)n(-c3ccccc3)c3ccccc13)C2` (stereo not drawn), the Ki in test [1] amounted to 0.51 nM. In test [2], the ED50 amounted to 0.044 mg/kg.

In turn, `CCCCN1C(=O)CC(C(=O)OC2CC3CCC(C2)N3C)c2ccccc21` (stereo not drawn) displayed a Ki in test [1] of 8.7 nM.

Take `CC(C)Oc1cc(C(=O)OC2CC3CCC(C2)N3C)c2ccccc2n1` (stereo not drawn): the Ki in test [1] was 0.31 nM. The same compound displayed a median effective dose (ED50) in test [2] of 1.62 mg/kg.

With `CC(C)CCn1c(=O)cc(C(=O)OC2CC3CCC(C2)N3C)c2ccccc21` (stereo not drawn), the affinity in test [1] corresponds to a Ki of 1.5 nM. Moreover, the ED50 in test [2] was 0.059 mg/kg.

In test [1], `COc1cc(C(=O)OC2CC3CCC(C2)N3C)c2ccccc2n1` (stereo not drawn) displayed a Ki of 0.58 nM. Moreover, in test [2], it took a dose of 5.64 mg/kg to reach the 50% effect level (ED50).

In test [1], `CN1C2CCC1CC(OC(=O)c1cc(=O)n(C)c3ccccc13)C2` (stereo not drawn) returned a Ki of 2.6 nM. In test [2], the 50% effect level (ED50) was put at a dose of 0.18 mg/kg.

In test [1], `CN1C2CCC1CC(NC(=O)c1cc(O)nc3ccccc13)C2` (stereo not drawn) displayed a Ki of more than 100 nM.

Take `CCn1c(=O)cc(C(=O)OC2CC3CCC(C2)N3C)c2ccccc21` (stereo not drawn): the Ki in test [1] was found to be 1.1 nM. The same compound registered an ED50 in test [2] of 0.022 mg/kg.

Compound `CCCOc1cc(C(=O)OC2CC3CCC(C2)N3C)c2ccccc2n1` (stereo not drawn) gave a Ki in test [1] of 0.32 nM. In test [2], this compound had a 50% effective dose (ED50) of 6.78 mg/kg.

Compound `CCCCn1c(=O)cc(C(=O)NC2CC3CCC(C2)N3C)c2ccccc21` (stereo not drawn) registered a Ki in test [1] of 60 nM.

Compound `CN1C2CCC1CC(OC(=O)c1ccnc3ccccc13)C2` (stereo not drawn) came in with a Ki in test [3] of 7.1 nM.

For `CCCCCn1c(=O)cc(C(=O)OC2CC3CCC(C2)N3C)c2ccccc21` (stereo not drawn), the Ki in test [1] was determined as 0.96 nM. For the same compound, the ED50 in test [2] amounted to 0.059 mg/kg.

Compound `CCCCCCn1c(=O)cc(C(=O)OC2CC3CCC(C2)N3C)c2ccccc21` (stereo not drawn) yielded a Ki in test [1] of 1.1 nM.

`CC(C)Oc1cc(C(=O)NC2CC3CCC(C2)N3C)c2ccccc2n1` (stereo not drawn) showed a Ki in test [1] of 53 nM.

With `CCCCn1c(=O)cc(C(=O)OC2CC3CCC(C2)N3C)c2ccccc21` (stereo not drawn), the Ki in test [1] came to 0.68 nM. The compound further registered a median effective dose (ED50) in test [2] of 0.041 mg/kg.

In test [1], `CC(C)COc1cc(C(=O)OC2CC3CCC(C2)N3C)c2ccccc2n1` (stereo not drawn) had a Ki of 0.44 nM. For the same compound, in test [2], it took a dose of 0.24 mg/kg to reach the 50% effect level (ED50).

The compound `CCCn1c(=O)cc(C(=O)NC2CC3CCC(C2)N3C)c2ccccc21` (stereo not drawn) came in with a Ki in test [1] of 67 nM.

Compound `CCCCn1c(=O)c(CC)c(C(=O)OC2CC3CCC(C2)N3C)c2ccccc21` (stereo not drawn) yielded a Ki in test [1] of 160 nM.

In the test listed under Rattus norvegicus, `Cc1nccn1CC1CCc2c(c3ccccc3n2C)C1=O` (stereo not drawn) [ONDANSETRON] displayed an ED50 of 0.021 mg/kg.

Take `CCCCCCOc1cc(C(=O)OC2CC3CCC(C2)N3C)c2ccccc2n1` (stereo not drawn): the inhibitory constant (Ki) in test [1] came to 3.2 nM. Further, the ED50 in test [2] is 7.68 mg/kg.

In the case of `CN1C2CCC1CC(OC(=O)c1cc(O)nc3ccccc13)C2` (stereo not drawn), the Ki in test [3] came out at 4.4 nM. In the test listed under Rattus norvegicus, this compound had an ED50 of 0.017 mg/kg.

For the compound `CN1C2CCC1CC(NC(=O)c1ccnc3ccccc13)C2` (stereo not drawn), the Ki in test [1] was more than 100 nM.

Compound `CCCCn1c(=O)c(CC)c(C(=O)NC2CC3CCC(C2)N3C)c2ccccc21` (stereo not drawn) displayed a Ki in test [1] of more than 100 nM.

In test [1], `CCCn1c(=O)cc(C(=O)OC2CC3CCC(C2)N3C)c2ccccc21` (stereo not drawn) gave a Ki of 0.45 nM. Also, the ED50 in test [2] was 0.33 mg/kg.

With `CN1C2CCC1CC(NC(=O)c1cc(=O)n(C)c3ccccc13)C2` (stereo not drawn), the Ki in test [1] is more than 100 nM.

The compound `CCCCn1c(=O)cc(C(=O)OC2CC3CCC(C2)N3C)c2cc(C)ccc21` (stereo not drawn) came in with a Ki in test [1] of 44 nM.

`CC(C)Cn1c(=O)cc(C(=O)OC2CC3CCC(C2)N3C)c2ccccc21` (stereo not drawn): the Ki in test [1] is 0.47 nM. The compound also came in with an ED50 in test [2] of 0.069 mg/kg.

`CN1C2CCC1CC(OC(=O)c1cc(=O)n(Cc3ccccc3)c3ccccc13)C2` (stereo not drawn) displayed a Ki in test [1] of 1.3 nM.

In turn, `CCOc1cc(C(=O)OC2CC3CCC(C2)N3C)c2ccccc2n1` (stereo not drawn) gave a Ki in test [1] of 0.88 nM. Further, it took a dose of 0.07 mg/kg to reach the 50% effect level in test [2] (ED50).

In test [1], `CCCOc1cc(C(=O)NC2CC3CCC(C2)N3C)c2ccccc2n1` (stereo not drawn) yielded a Ki of 42 nM.

(Values after ChEMBL document CHEMBL1125569, “5-HT3 receptor antagonists. 1. New quinoline derivatives” (J Med Chem, 1992).)
